The results in this text go back to ChEMBL document CHEMBL4680108, “Ancistrolikokine E, a 5,8'-Coupled Naphthylisoquinoline Alkaloid, Eliminates the Tolerance of Cancer Cells to Nutrition Starvation by Inhibition of the Akt/mTOR/Autophagy Signaling Pathway” (2018).

Calls of active or inactive are those of the source. The rule behind the calls is not given here.

For assay [1], the system named is PANC-1. As to the kind of experiment: Inhibition of Akt/mTOR signaling pathway in human PANC-1 cells cultured in nutrient-deprived medium assessed as decrease in total Akt level measured after 6 hrs by Western blot analysis. It counts as cell-based. Conditions: dose 2.5-40 µM. Put shortly: (§1)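 Western blot of PANC-1 cells exposed to compound at different concentrations for 6 h in NDM or DMEM. Probed for total and phosphorylated Akt and mTOR and for GβL. Band levels compared with untreated control cells in NDM.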
For orientation: Immunoblotting shows a protein as a band on a membrane.

Assay [2] concerns PANC-1. Nature of the assay: Anticancer activity against human PANC-1 cells assessed as cell death at 10 uM measured within 20 hrs by digital cell imaging analysis relative to control. The class given is functional. Put shortly: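 PANC-1 cells (3 × 10^6) in 35 mm dishes were exposed to 10 μM compound in nutrient-deprived medium in a stage-top incubator at 37 °C, 5% CO2. Phase-contrast images were taken every 10 min for 24 h (145 frames, 20× objective). Untreated cells in NDM served as control.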

For assay [3], the system named is PANC-1. As to the kind of experiment: Inhibition of Akt/mTOR signaling pathway in human PANC-1 cells cultured in nutrient-deprived medium assessed as decrease in phosphorylated Akt level at S473 residue at 20 uM measured after 6 hrs by Western blot analysis relative to control. It counts as cell-based. Put shortly:
as §1

Assay [4] deals with PANC-1. Nature of the assay: Inhibition of Akt/mTOR signaling pathway in human PANC-1 cells cultured in nutrient-deprived medium assessed as decrease in total mTOR level at 40 uM measured after 6 hrs by Western blot analysis relative to control. It counts as cell-based. Put shortly:
as §1

The test system of assay [5] is PANC-1. Nature of the assay: Induction of necrosis in human PANC-1 cells cultured in nutrient-deprived medium assessed as membrane blebbing at 5 uM measured after 24 hrs by ethidium bromide/acridine orange staining based phase contrast microscopy. It counts as functional, cell-based. The gist of the method:
(§2)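 PANC-1 cells (2 × 10^5/well) attached in DMEM for 24 h, washed twice with PBS, then treated in NDM (1.25, 2.5, 5 μM; control in NDM alone) for 24 h. Stained with ethidium bromide/acridine orange and imaged in phase-contrast and red/green fluorescence modes (20× objective).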

Assay [6] concerns PANC-1. As to the kind of experiment: Inhibition of Akt/mTOR signaling pathway in human PANC-1 cells cultured in nutrient-deprived medium assessed as decrease in total Akt level at 40 uM measured after 6 hrs by Western blot analysis relative to control. It counts as cell-based. The gist of the method:
as §1

Assay [7] deals with PANC-1. As to the kind of experiment: Induction of apoptosis in human PANC-1 cells cultured in nutrient-deprived medium assessed as inhibition of caspase-3 measured after 6 hrs by Western blot analysis. It counts as functional, cell-based. Conditions: dose 2.5-40 µM. Put shortly:
(§3)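 PANC-1 cells in NDM or DMEM exposed to compound at different concentrations for 6 h, then immunoblotted for Bcl-2, Bcl-xL and caspase-3.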

Assay [8] has as its system PANC-1. Nature of the assay: Inhibition of autophagy in human PANC-1 cells cultured in nutrient-deprived medium assessed as inhibition of LC3-2 expression at 40 uM after 6 hrs in presence of chloroquine by Western blot analysis relative to control. It counts as functional, cell-based.
In assay [9] the test system is PANC-1. As to the kind of experiment: Inhibition of Akt/mTOR signaling pathway in human PANC-1 cells cultured in nutrient-deprived medium assessed as decrease in phosphorylated mTOR level at S2448 residue measured after 6 hrs by Western blot analysis. The class given is cell-based. Particulars: dose 2.5-40 µM. Put shortly: as §1
For assay [10], the system named is PANC-1. As to the kind of experiment: Inhibition of Akt/mTOR signaling pathway in human PANC-1 cells cultured in nutrient-deprived medium assessed as decrease in phosphorylated Akt level at S473 residue measured after 6 hrs by Western blot analysis. It counts as cell-based. Conditions: dose 2.5-40 µM. The gist of the method:
as §1

Assay [11] deals with PANC-1. Nature of the assay: Anticancer activity against human PANC-1 cells assessed as inhibition of cell motility at 10 uM measured within 90 mins by digital cell imaging analysis. Particulars: time min <=90. The class given is functional, cell-based. The gist of the method: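 PANC-1 cells (3 × 10^6) in 35 mm dishes in nutrient-deprived medium (NDM), treated with 10 μM; kept in a stage-top incubator at 37 °C, 5% CO2. Phase-contrast images taken every 10 min for 24 h (145 frames, 20× objective). Untreated cells in NDM served as control.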

Assay [12] deals with PANC-1. Nature of the assay: Inhibition of colony formation in human PANC-1 cells at 5 uM cultured in nutrient rich DMEM medium measured after 24 hrs by crystal violet staining based assay relative to control. The class given is functional. Put shortly:
(§4)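 PANC-1 cells (5 × 10^2/well) attached in DMEM for 24 h, then exposed to 0, 2.5, 5 or 10 μM in DMEM for 24 h (triplicate). Washed, grown in fresh compound-free DMEM for 12 days, fixed in 4% formaldehyde and stained with crystal violet for 10 min. Colony area measured as a percentage of well area.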

For assay [13], the system named is PANC-1. Nature of the assay: Induction of necrosis in human PANC-1 cells cultured in nutrient-deprived medium assessed as rupture of cell membrane at 5 uM measured after 24 hrs by ethidium bromide/acridine orange staining based phase contrast microscopy. The class given is functional. The gist of the method: as §2
Assay [14] relates to PANC-1. As to the kind of experiment: Inhibition of Akt/mTOR signaling pathway in human PANC-1 cells cultured in nutrient-deprived medium assessed as decrease in total Akt level at 20 uM measured after 6 hrs by Western blot analysis relative to control. The class given is cell-based. Put shortly: as §1
Assay [15] deals with PANC-1. As to the kind of experiment: Inhibition of Akt/mTOR signaling pathway in human PANC-1 cells cultured in nutrient-deprived medium assessed as decrease in phosphorylated Akt level at S473 residue at 40 uM measured after 6 hrs by Western blot analysis relative to control. It counts as cell-based. Put shortly:
as §1

Assay [16] has as its system PANC-1. Nature of the assay: Inhibition of Akt/mTOR signaling pathway in human PANC-1 cells cultured in nutrient-deprived medium assessed as decrease in GbetaL level measured after 6 hrs by Western blot analysis. The class given is cell-based. Conditions: dose 2.5-40 µM. Put shortly:
as §1

Assay [17] concerns PANC-1. As to the kind of experiment: Inhibition of colony formation in human PANC-1 cells at 10 uM cultured in nutrient rich DMEM medium measured after 24 hrs by crystal violet staining based assay relative to control. It counts as functional. The gist of the method: as §4
In assay [18] the test system is PANC-1. Nature of the assay: Inhibition of autophagy in human PANC-1 cells cultured in nutrient-deprived medium assessed as inhibition of Atg12 expression after 6 hrs by Western blot analysis. The class given is functional, cell-based. Particulars: dose 2.5-40 µM.
Assay [19] has as its system PANC-1. As to the kind of experiment: Induction of apoptosis in human PANC-1 cells cultured in nutrient-deprived medium assessed as inhibition of Bcl-xl measured after 6 hrs by Western blot analysis. The class given is functional, cell-based. Particulars: dose 2.5-40 µM. Put shortly:
as §3

The test system of assay [20] is PANC-1. Nature of the assay: Inhibition of Akt/mTOR signaling pathway in human PANC-1 cells cultured in nutrient-deprived medium assessed as decrease in phosphorylated mTOR level at S2448 residue at 40 uM measured after 6 hrs by Western blot analysis relative to control. It counts as cell-based. Put shortly: as §1
Assay [21] deals with PANC-1. As to the kind of experiment: Inhibition of cell migration in human PANC1 cells assessed as wound length at 5 uM cultured in nutrient rich DMEM medium measured after 48 hrs by wound healing assay relative to T0. It counts as functional. The arrangement: scale not given: the % may be the effect or the level left. The gist of the method: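 PANC-1 monolayers (5 × 10^5 cells/well), attached 24 h, scratched about 600 μm with a pipet tip, washed with PBS. Exposed in DMEM to 0–10 μM for 48 h in triplicate. Wound length measured at 10 points on phase-contrast images and expressed relative to initial length at T0.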

For assay [22], the system named is PANC-1. Nature of the assay: Inhibition of autophagy in human PANC-1 cells cultured in nutrient-deprived medium assessed as inhibition of LC3-1 expression after 6 hrs by Western blot analysis. It counts as functional, cell-based. Conditions: dose 2.5-40 µM.
The test system of assay [23] is PANC-1. Nature of the assay: Induction of apoptosis in human PANC-1 cells cultured in nutrient-deprived medium assessed as induction of active caspase-3 cleavage at 2.5 to 40 uM measured after 6 hrs by Western blot analysis. The class given is functional, cell-based. Particulars: dose 2.5-40 µM. Put shortly:
as §3

As for `COc1cc(OC)c(-c2ccc(O)c3c(OC)cc(C)cc23)c2c1C(C)=N[C@H](C)C2`, the inhibition (commonly the relative decrease from the control value, in per cent) was “Dose-dependent effect” in the assay with PANC-1 [1]; 65% in the assay with PANC-1 [3]; 100% with PANC-1 [4]; 86% in the assay with PANC-1 [6]; “Dose-dependent effect” with PANC-1 [9]; “Dose-dependent effect” in the assay with PANC-1 [10]. In addition, the inhibition with PANC-1 [14] is 48%; with PANC-1 [15] it was 99%; in the assay with PANC-1 [16], “Dose-dependent effect”; in the assay on PANC-1 [18], “Dose-dependent effect”; in the assay with PANC-1 [20], 92%; with PANC-1 [22], “Dose-dependent effect”. Further, the Activity was 100% with PANC-1 [2] and 58% with PANC-1 [21]. The result with PANC-1 [5] and in the assay on PANC-1 [13] was Active. Further, the inhibition entry in the assay with PANC-1 [7], in the assay with PANC-1 [8], with PANC-1 [11] and with PANC-1 [19] was “Active” in each case. This compound also displayed an inhibition at 5 µM in the assay on PANC-1 [12] of 100%. The compound further displayed an inhibition at 10 µM with PANC-1 [17] of 100%. Further, in the assay with PANC-1 [23], the outcome was inactive.
